The list is not random: actives were taken first. Their share in the collection is about 1.8%.
XBP1 UPR activ: activators of adaptive XBP1 UPR arm, primary screen, cell-based, CHO-XBP1 luciferase reporter, luminescence, uHTS | IRE1-XBP1 UPR activation; percent of tunicamycin response, DMSO as zero | activation, % at 20 µM | hit rate 0.33% among 330,000 | AID 463104, 2010;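 active = versus positive control, 20 µM dose yields 30% or more activation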
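Material: IRE1-XBP1 luciferase reporter CHO line / Quantity: one thousand reporter cells per well / Buffer or medium: F12 with 10% serum / Compound: 20 µM single concentration, DMSO 1% / Times: 6 h treatment, 37 °C / Detection: Steady-Glo luciferase glow luminescence, 10 min after reagent addition / Benchmarks: tunicamycin high, DMSO low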
697 NFkB inh: inhibitors of PMA/ionomycin-induced NF-kB reporter, 697 cells, primary screen, B-cell NF-kB inhibitor project, cell-based, luminescence, uHTS; 697 B-cell NF-kB luciferase reporter, 16 h; inhibition, % at 4 µM; hit rate 0.33% among 330,000; in the data active = inhibition above about 35%
Jurkat NFkB inh: inhibitors of induced NF-kB luciferase reporter, primary screen, TCR NF-kB activation inhibitor project, cell-based, luminescence, uHTS; inhibition, % at 4 µM; hit rate 0.53% among 330,000; AID 435003, 2010; Jurkat, PMA/ionomycin-induced NF-kB luciferase reporter; in the data active = inhibition above about 50%
CRFBP-R2 block: antagonists of CRF-BP/CRF-R2 complex, primary screen, cell-based, HEK293, calcium dye fluorescence, uHTS | CRF-induced calcium fluorescence | inhibition, % at 11.8 µM | hit rate 0.59% among 350,000 | AID 588475, 2011;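 active = inhibition of the ligand-induced calcium signal above about 50% at the single tested concentration, limit read from the data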
UPR CHOP act: activators of apoptotic CHOP UPR arm, primary screen, cell-based, CHO-CHOP luciferase reporter, luminescence, uHTS; UPR activation; percent of tunicamycin response over DMSO baseline; activation, % at 10 µM; hit rate 0.34% among 330,000; AID 449763, 2010;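 active = at 10 µM dose, activation of 40% or more, normalized to positive control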
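Evaluation: % reporter activation, DMSO baseline versus tunicamycin full activation; System: CHO-CHOP luciferase reporter cell line; Input: 500 cells/well; Incubation: 6 h compound treatment, 37 °C; Measured by: Steady-Glo luciferase luminescence; Dosing: one dose, 10 µM in 0.5% DMSO; Buffer or medium: F12 medium, 10% FBS; Benchmarks: positive tunicamycin 10 µg/mL, negative DMSO alone.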
Jurkat NFkB conf: PMA/ionomycin-induced NF-kB reporter inhibitors, Jurkat retest, confirmation, T-cell NF-kB inhibitor project, cell-based, luminescence, single concentration. inhibition, % at 4 µM. shares compounds with Jurkat NFkB inh. hit rate 27% among 2,700. Jurkat NF-kB luciferase, 16 h;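 active = inhibition reaching about 45% at 4 µM in either replicate, limit read from the data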
A number is an active result; - = inactive; . = no result given.

SMILES	XBP1 UPR activ	697 NFkB inh	Jurkat NFkB inh	CRFBP-R2 block	UPR CHOP act	others
Cc1c(C(=O)N/N=C/c2c(O)ccc3ccccc23)nnn1-c1nonc1N	-	-	55	-	-	Jurkat NFkB conf=76
Cc1ccccc1Oc1cc(-n2ncc(Cl)c(Cl)c2=O)ncn1	.	.	.	65	.
O=C(c1cccc(NS(=O)(=O)c2ccccc2)c1)N1CCCC1	-	-	-	-	-
O=C(N/N=C/c1c(O)ccc2ccccc12)c1ccc(Br)o1	-	-	52	-	-	Jurkat NFkB conf=62
COc1ccc(NC(=S)NN(C)C(=S)Nc2ccc(OC)cc2)cc1	-	-	65	-	-	Jurkat NFkB conf=-
O=C(Nc1ccc(Oc2cccnc2)nc1)c1ccc(C(F)(F)F)cc1	-	-	50	55	-	Jurkat NFkB conf=57
Cc1c(CCCl)c(Cl)n2c(nc3ccccc32)c1C#N	.	.	.	-	.
c1ccc(-c2noc(-c3ccc4ccccc4c3)n2)nc1	-	-	54.3	-	-	Jurkat NFkB conf=77.0
O=C(N/N=C/c1c[nH]c2ccccc12)C1COc2ccccc2O1 (centres undefined)	-	-	53.1	-	-	Jurkat NFkB conf=-
O=c1[nH]n2c(=O)c3c([nH]c2c1N=Nc1cccc(Cl)c1)CCCC3	-	-	-	67	-
COc1ccc(S(=O)(=O)CCC(=O)N2CCN(c3ccc(C(C)=O)cc3)CC2)cc1	-	-	-	-	-
CCOC(=O)c1c(C)[nH]c(C(=O)OC(C)C(=O)NC2(C#N)CCCCC2)c1C (centres undefined)	.	.	.	-	.
Cc1cc(C)nc(S/C=C/C(=O)c2ccc(F)cc2)n1	-	-	70	.	-	Jurkat NFkB conf=-
O=C(Nc1ccc2ccccc2c1)c1cccc([N+](=O)[O-])c1	-	-	-	-	-
Cc1c(Br)c([N+](=O)[O-])nn1CC(=O)NC1CCCCCC1	-	-	-	-	-
COc1cccc(C2c3cc4c(cc3OC(N3CCOCC3)C2C)OCO4)c1O (centres undefined)	.	.	.	-	.
CCC(=O)O/N=C(\N)c1ccc(Oc2cc(C)c(Cl)c(C)c2)c([N+](=O)[O-])c1	-	-	53	-	-	Jurkat NFkB conf=-
C/C(Cl)=C\Cn1c(O)c(N=NC(N)=S)c2ccccc21	-	-	-	-	-
Cc1ccccc1N(C(=O)c1csnn1)C(C(=O)NC1CCCC1)c1ccncc1 (centres undefined)	-	-	-	-	-
CCc1nc2nc(C)c(NS(=O)(=O)c3ccc(C4CCCCC4)cc3)c(=O)n2[nH]1	-	-	-	-	-
COc1ccccc1NC(=O)CSc1nnc(-c2ccncc2)o1	-	-	-	-	-
COc1ccc(NC(=O)c2onc(C)c2Cl)cc1	-	-	-	-	-
Cc1ccc(C(=O)Nc2cccc(C(=O)O)c2)cc1	-	-	73	-	-	Jurkat NFkB conf=60
CCCNC(=O)c1nnsc1S(=O)(=O)c1ccc(Cl)cc1	-	-	-	70	-
COc1ccc(Br)c(C(=O)OCC(=O)NC2CCCCCC2)c1	-	-	-	-	-
SMILES	XBP1 UPR activ	697 NFkB inh	Jurkat NFkB inh	CRFBP-R2 block	UPR CHOP act	others
Cc1ccc(NCCC(=O)c2cccs2)cc1C	-	-	-	-	-	Jurkat NFkB conf=-
O=[N+]([O-])c1cc(/C=N/N/C(=N/c2ccccn2)c2ccccn2)ccc1O	-	-	-	64	-
COc1cc(C(=O)Nc2ccc3c(c2)Cc2ccccc2-3)cc(OC)c1OC	-	-	53.8	-	-	Jurkat NFkB conf=-
COCCOC(=O)c1[nH]c2c(c1C)C(=O)CC(c1ccc(F)cc1)C2 (centres undefined)	-	-	-	-	-
O=C(COC(=O)c1ccc(Cl)nc1)Nc1cc(S(=O)(=O)N2CCOCC2)ccc1Cl	-	-	-	-	-
Cc1ccc(NC(=O)Cn2c(O)c(N=NC(N)=O)c3ccccc32)cc1	-	-	-	-	-
COc1ccc(-c2ccnc(SCC(=O)N3CCN(c4ccccc4)CC3)n2)cc1	-	-	-	61	-
Cc1ccc2c(c1)N(C)/C(=C/c1cccc[n+]1C)S2	-	-	75	-	-	Jurkat NFkB conf=-
CN1C[C@@H]2[C@@H]3C(=O)N(Cc4ccccc4)C(=O)[C@@H]3[C@](Cc3ccccc3)(C1=O)N2C(=O)c1ccc(C(C)(C)C)cc1	.	.	.	-	.
C/C(=N\Nc1ccc2nncn2n1)c1ccccn1	-	-	55.2	-	-	Jurkat NFkB conf=-
O=C(CSc1nnnn1C1CCCCC1)Nc1ccccc1F	-	-	-	-	-
COC(=O)c1cccc(NC(=O)C2CCCN2C(=O)c2cccs2)c1 (centres undefined)	-	-	-	-	-
CCN(CC)Cc1c(C)[nH]c2ccc(NC(C)=O)cc2c1=O	.	.	.	67.0	.
Fc1c(F)c(F)c(CSc2nc3ccccc3[nH]2)c(F)c1F	-	-	-	-	-
CSCCOC(=O)c1[nH]c2c(c1C)C(=O)CC(c1ccco1)C2 (centres undefined)	-	-	58	-	-	Jurkat NFkB conf=-
CCSc1nc(N)c2c3c(sc2n1)CCC3	-	-	-	-	-
CN(NC(=O)Nc1ccccc1)c1cnn(C)c(=O)c1Cl	-	-	-	120	-
Nc1nc(-c2ccccc2)nc2sc3c(c12)CCCC3	-	-	-	-	-	Jurkat NFkB conf=-
COCCNC(=O)CN(C(=O)CCC(=O)Nc1ccccn1)c1cc(C)ccc1C	-	-	-	-	-
COCCOC(=O)c1[nH]c2c(c1C)C(=O)CC(c1ccco1)C2 (centres undefined)	-	-	60	-	-	Jurkat NFkB conf=-
NC(=O)c1ccccc1NC(=O)c1ccc2ccccc2c1	-	-	-	-	-	Jurkat NFkB conf=-
ON=C1CCCCCCCC1	.	.	.	-	.
O=C(C(=O)N1CCCCC1)c1c(-c2ccccc2)[nH]c2ccccc12	-	-	-	-	-
CC(C)(C)OC(=O)N(Cc1ccccc1)Cc1ccccc1OCc1cccc(NC(=O)c2ccccc2)c1	.	.	.	-	.
Cc1ccc(C)c(NS(=O)(=O)c2ccc(-c3cnc(C4CC4)o3)cc2)c1	-	-	61	-	-	Jurkat NFkB conf=60
SMILES	XBP1 UPR activ	697 NFkB inh	Jurkat NFkB inh	CRFBP-R2 block	UPR CHOP act	others
O=C(O)c1ccc(N/N=C/c2ccc3nccnc3c2)cc1	-	-	60	-	-	Jurkat NFkB conf=-
Cc1ccc(-n2nc3c(=O)n(CC(=O)NC(C)CCc4ccccc4)nc(C)c3c2C)cc1 (centres undefined)	-	-	53	-	-	Jurkat NFkB conf=63
O=C(CN1CCN(C(=O)CNC(=O)c2ccc3c(c2)OCO3)CC1)Nc1ccc(F)cc1	-	-	-	-	-
CC(C)C(=O)Nc1ccc(-c2nc3cccnc3o2)cc1	-	-	-	-	-
CCCCn1c(N)c(N(CC(C)C)C(=O)c2oc3ccc(Br)cc3c2C)c(=O)[nH]c1=O	-	-	-	-	-
Cc1ccc(NC(=S)N2CCN(CCN3C(=O)c4cccc5cccc(c45)C3=O)CC2)cc1	-	-	-	-	-

Source: PubChem (Sanford-Burnham Center for Chemical Genomics)
